Experimental data reported in ChEMBL document CHEMBL3525967, “In vitro glucuronidation of the antibacterial triclocarban and its oxidative metabolites” (Drug Metab Dispos, 2012).

Assays:
Liver = assay: Intrinsic clearance in B6C3F1 mouse liver microsomes after 30 mins by LC-ESI-MS analysis; format: ADME; conditions: 0.5 h
Procedure, shortened: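 2'-OH-TCC at 0.2, 0.5, 1, 2, 3, 5, 10 and 50 µM incubated with liver microsomes (alamethicin, MgCl2, saccharolactone, UDPGA; 37 °C), sampled at 5, 10, 15 and 30 min. Samples ≥5 µM diluted 1:9 in ACN; LC-ESI-MS. KM and vmax fitted from rate vs concentration; intrinsic clearance derived from these; mean and SD of three.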

[1] = Drug metabolism in human intestine microsomes assessed as N'-glucuronide-triclocarban formation incubated for 5 mins prior to UDPGA addition measured after 5 to 30 mins by LC-UV analysis; format: ADME
Procedure, shortened: (§1)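 Microsomes or UGT Supersomes (5 µg protein) were held 15 min on ice with alamethicin in 100 mM potassium phosphate pH 7.4. TCC was added at 10 µM (2% DMSO) with 10 mM MgCl2 and 10 mM saccharolactone, pre-warmed 5 min at 37 °C, then started with UDPGA. Samples at 5, 10, 15 and 30 min were quenched in ACN. Product was read by LC-UV at 265 nm; rate came from regression over time, three incubations.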

[2] = Drug metabolism in human kidney microsomes assessed as N'-glucuronide-triclocarban formation incubated for 5 mins prior to UDPGA addition measured after 5 to 30 mins by LC-UV analysis; format: ADME
Procedure, shortened: (§2)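 Pooled human kidney or liver microsomes (liver: 25 mixed-gender donors), 5 µg protein, in 200 µL 100 mM potassium phosphate pH 7.4. Alamethicin pre-treated on ice 15 min. Final 10 µM TCC (2% DMSO), with 10 mM MgCl2 and 10 mM saccharolactone, preincubated 5 min at 37 °C. Started with UDPGA (20 mM stock). Sampled at 5, 10, 15 and 30 min into ACN containing 1 µM DCC internal standard.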

[3] = molecular target: T1, UDP-glucuronosyltransferase 1A9 (Homo sapiens, UniProt O60656); assay: Drug metabolism assessed as human UGT1A9-mediated N-glucuronide-triclocarban formation expressed in baculovirus infected insect sf9 cells incubated for 5 mins prior to UDPGA addition measured after 5 to 30 mins by LC-UV analysis; format: ADME; procedure, shortened: as §1
T1 sequence (O60656 whole entry): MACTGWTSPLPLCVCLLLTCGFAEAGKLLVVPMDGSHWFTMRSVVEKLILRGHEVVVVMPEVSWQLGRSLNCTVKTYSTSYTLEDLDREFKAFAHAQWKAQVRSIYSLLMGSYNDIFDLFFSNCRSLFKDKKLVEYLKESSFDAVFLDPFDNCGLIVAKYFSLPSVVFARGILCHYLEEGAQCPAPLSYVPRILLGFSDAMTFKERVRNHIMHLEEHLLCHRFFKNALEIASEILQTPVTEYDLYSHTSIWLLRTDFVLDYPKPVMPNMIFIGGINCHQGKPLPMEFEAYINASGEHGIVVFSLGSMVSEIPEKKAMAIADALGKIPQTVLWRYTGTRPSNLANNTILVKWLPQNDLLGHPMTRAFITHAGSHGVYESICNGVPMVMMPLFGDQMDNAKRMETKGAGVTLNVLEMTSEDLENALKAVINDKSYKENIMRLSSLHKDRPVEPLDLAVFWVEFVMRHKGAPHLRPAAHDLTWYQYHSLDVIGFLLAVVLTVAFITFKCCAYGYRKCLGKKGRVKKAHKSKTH

[4] = Drug excretion in Swiss webster mouse urine assessed as 3'-O-glucuronide-triclocarban formation at 5 mg/kg, po by LC-MS analysis; format: ADME, organism-based; design: dose 5 mg/kg, route oral; conditions: in vivo
Procedure, shortened: (§3)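 Mice were housed two per metabolic cage, with blank urine collected over the 24 h before dosing. TCC was given by oral gavage as a 1 mg/mL solution in 20/80 DMSO/PEG400 (v/v) at 5 mg/kg. Urine was collected at 0-24 h and 24-48 h and analysed by online LC-MS. Values are the mean of two independent experiments.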

[5] = molecular target: T2, UDP-glucuronosyltransferase 1A1 (Homo sapiens, UniProt P22309); assay: Drug metabolism assessed as human UGT1A1-mediated N-glucuronide-triclocarban formation expressed in baculovirus infected insect sf9 cells incubated for 5 mins prior to UDPGA addition measured after 5 to 30 mins by LC-UV analysis; format: ADME; procedure, shortened: as §1
T2 sequence (P22309 whole entry): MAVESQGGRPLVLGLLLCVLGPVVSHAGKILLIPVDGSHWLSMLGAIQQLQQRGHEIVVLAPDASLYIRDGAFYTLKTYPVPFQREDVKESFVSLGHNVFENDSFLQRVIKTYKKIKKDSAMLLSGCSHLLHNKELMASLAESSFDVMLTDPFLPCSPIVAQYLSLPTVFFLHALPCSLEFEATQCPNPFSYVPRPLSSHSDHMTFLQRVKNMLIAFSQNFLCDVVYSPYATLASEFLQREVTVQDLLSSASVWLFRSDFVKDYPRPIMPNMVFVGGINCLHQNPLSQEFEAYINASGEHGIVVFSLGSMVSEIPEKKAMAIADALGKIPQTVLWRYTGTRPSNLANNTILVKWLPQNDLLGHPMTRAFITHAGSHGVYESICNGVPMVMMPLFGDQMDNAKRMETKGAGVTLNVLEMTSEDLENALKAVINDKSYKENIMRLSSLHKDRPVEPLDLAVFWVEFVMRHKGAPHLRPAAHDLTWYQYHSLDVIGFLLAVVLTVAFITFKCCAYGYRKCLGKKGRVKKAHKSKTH

Liver microsome [6] = assay: Drug metabolism in Sprague-Dawley rat liver microsomes assessed as N-glucuronide-triclocarban formation incubated for 5 mins prior to UDPGA addition measured after 5 to 30 mins by LC-UV analysis; format: ADME; procedure, shortened: as §1
Liver microsome [7] = assay: Drug metabolism in human liver microsomes assessed as N'-glucuronide-triclocarban formation incubated for 5 mins prior to UDPGA addition measured after 30 mins by LC-UV-ESI-MS/MS analysis; format: ADME; conditions: 0.5 h; procedure, shortened: as §2
[8] = molecular target: T3, UDP-glucuronosyltransferase 1A7 (Homo sapiens, UniProt Q9HAW7); assay: Drug metabolism assessed as human UGT1A7-mediated N'-glucuronide-triclocarban formation expressed in baculovirus infected insect sf9 cells incubated for 5 mins prior to UDPGA addition measured after 5 to 30 mins by LC-UV analysis; format: ADME; procedure, shortened: as §1
T3 sequence (Q9HAW7 whole entry): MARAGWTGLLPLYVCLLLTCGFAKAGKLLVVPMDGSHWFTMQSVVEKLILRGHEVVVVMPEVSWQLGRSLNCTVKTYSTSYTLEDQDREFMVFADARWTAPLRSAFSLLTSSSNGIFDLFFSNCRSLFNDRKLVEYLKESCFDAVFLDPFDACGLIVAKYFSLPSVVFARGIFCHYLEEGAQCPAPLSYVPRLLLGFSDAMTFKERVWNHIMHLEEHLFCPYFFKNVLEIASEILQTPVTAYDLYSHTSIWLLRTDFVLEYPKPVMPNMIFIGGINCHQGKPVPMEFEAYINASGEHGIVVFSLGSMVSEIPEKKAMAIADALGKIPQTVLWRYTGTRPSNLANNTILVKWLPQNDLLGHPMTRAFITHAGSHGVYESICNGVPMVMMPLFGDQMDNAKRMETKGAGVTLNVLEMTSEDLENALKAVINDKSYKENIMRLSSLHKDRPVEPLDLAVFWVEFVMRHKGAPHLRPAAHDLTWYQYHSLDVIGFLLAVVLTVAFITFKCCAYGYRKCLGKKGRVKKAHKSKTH

[9] = Drug excretion in Swiss webster mouse urine assessed as 2'-O-glucuronide-triclocarban formation at 5 mg/kg, po by LC-MS analysis; format: ADME, organism-based; design: dose 5 mg/kg, route oral; conditions: in vivo; procedure, shortened: as §3

O=C(Nc1ccc(Cl)c(Cl)c1)Nc1ccc(Cl)cc1O
1450 µL/min/mg: CLH (Liver)

O=C(Nc1ccc(Cl)cc1)Nc1ccc(Cl)c(Cl)c1 [TRICLOCARBAN]
metabolite_not_detected: Drug metabolism [1] | Drug metabolism [2] | Drug metabolism [3] | Drug metabolism [5] | Drug metabolism (Liver microsome [6]) | Drug metabolism [8]
metabolite_detected: Drug excretion [4] | Drug metabolism (Liver microsome [7]) | Drug excretion [9]
